Source: ChEMBL document CHEMBL4689842, “EUbOPEN Chemogenomics Library wave 1” (2021)

Test system: U2OS
Assay: Multiplex assay against U2OS
Assay type: toxicity, cell-based
Conditions: human
Method in brief: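 With compound added, live cells were imaged on a CQ1 microscope at 37°C and 5% CO2; staining with Hoechst33342, BioTracker Green Microtubule Cytoskeleton Dye, MitoTracker Red and Annexin V Alexa Fluor 680 had been done at seeding. The CellPathfinder machine-learning gating scheme split cells into Hoechst high-intensity objects or normal cells, normal cells into healthy, pyknosed or fragmented nuclei, and pyknosed cells into mitotic or apoptotic. The tubulin, mitochondrial-mass and membrane-permeability phenotypes are per cents of healthy-nucleus cells.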

[1] = 12 h, 1 µM, compound concentration 1 uM, replicate 1
[2] = 12 h, 1 µM, compound concentration 1 uM, replicate 2
[3] = 12 h, 10 µM, compound concentration 10 uM, replicate 1
[4] = 12 h, 10 µM, compound concentration 10 uM, replicate 2
[5] = 24 h, 1 µM, compound concentration 1 uM, replicate 1
[6] = 24 h, 1 µM, compound concentration 1 uM, replicate 2
[7] = 24 h, 10 µM, compound concentration 10 uM, replicate 1
[8] = 24 h, 10 µM, compound concentration 10 uM, replicate 2
[9] = 48 h, 1 µM, compound concentration 1 uM, replicate 1
[10] = 48 h, 1 µM, compound concentration 1 uM, replicate 2
[11] = 48 h, 10 µM, compound concentration 10 uM, replicate 1
[12] = 48 h, 10 µM, compound concentration 10 uM, replicate 2

SMILES: COC(=N)c1nc2ccc3ncnc(Nc4ccc(OC)cc4F)c3c2s1
- Population Apoptotic (%) [1]: 36%
- Population Fragmented Nuclei (%) [1]: 9%
- Population Healthy Nuclei (%) [1]: 78%
- Population Hoechst High Intensity Objects (%) [1]: 8%
- Population Membrane Permeable-Phenotype (%) [1]: 17%
- Population Mitochondria Different-Phenotype (%) [1]: 25%
- Population Mitotic Cells (%) [1]: 63%
- Population Normal (%) [1]: 91%
- Population Pyknosed Nuclei (%) [1]: 12%
- Population Tubulin-Different-Phenotype (%) [1]: 27%
- Total Cell Count [1]: 162
- Population Apoptotic (%) [2]: 23%
- Population Fragmented Nuclei (%) [2]: 10%
- Population Healthy Nuclei (%) [2]: 75%
- Population Hoechst High Intensity Objects (%) [2]: 6%
- Population Membrane Permeable-Phenotype (%) [2]: 16%
- Population Mitochondria Different-Phenotype (%) [2]: 30%
- Population Mitotic Cells (%) [2]: 76%
- Population Normal (%) [2]: 93%
- Population Pyknosed Nuclei (%) [2]: 13%
- Population Tubulin-Different-Phenotype (%) [2]: 33%
- Total Cell Count [2]: 110
- Population Apoptotic (%) [3]: 37%
- Population Fragmented Nuclei (%) [3]: 2%
- Population Healthy Nuclei (%) [3]: 92%
- Population Hoechst High Intensity Objects (%) [3]: 1%
- Population Membrane Permeable-Phenotype (%) [3]: 10%
- Population Mitochondria Different-Phenotype (%) [3]: 19%
- Population Mitotic Cells (%) [3]: 62%
- Population Normal (%) [3]: 98%
- Population Pyknosed Nuclei (%) [3]: 5%
- Population Tubulin-Different-Phenotype (%) [3]: 25%
- Total Cell Count [3]: 190
- Population Fragmented Nuclei (%) [4]: 13%
- Population Healthy Nuclei (%) [4]: 77%
- Population Hoechst High Intensity Objects (%) [4]: 13%
- Population Membrane Permeable-Phenotype (%) [4]: 8%
- Population Mitochondria Different-Phenotype (%) [4]: 24%
- Population Normal (%) [4]: 86%
- Population Pyknosed Nuclei (%) [4]: 8%
- Population Tubulin-Different-Phenotype (%) [4]: 32%
- Total Cell Count [4]: 179
- Population Apoptotic (%) [5]: 28%
- Population Fragmented Nuclei (%) [5]: 5%
- Population Healthy Nuclei (%) [5]: 82%
- Population Hoechst High Intensity Objects (%) [5]: 5%
- Population Membrane Permeable-Phenotype (%) [5]: 17%
- Population Mitochondria Different-Phenotype (%) [5]: 22%
- Population Mitotic Cells (%) [5]: 71%
- Population Normal (%) [5]: 94%
- Population Pyknosed Nuclei (%) [5]: 12%
- Population Tubulin-Different-Phenotype (%) [5]: 44%
- Total Cell Count [5]: 219
- Population Apoptotic (%) [6]: 44%
- Population Fragmented Nuclei (%) [6]: 9%
- Population Hoechst High Intensity Objects (%) [6]: 8%
- Population Membrane Permeable-Phenotype (%) [6]: 12%
- Population Mitochondria Different-Phenotype (%) [6]: 27%
- Population Mitotic Cells (%) [6]: 55%
- Population Normal (%) [6]: 91%
- Population Pyknosed Nuclei (%) [6]: 7%
- Population Tubulin-Different-Phenotype (%) [6]: 39%
- Total Cell Count [6]: 118
- Population Fragmented Nuclei (%) [7]: 1%
- Population Healthy Nuclei (%) [7]: 96%
- Population Hoechst High Intensity Objects (%) [7]: 1%
- Population Membrane Permeable-Phenotype (%) [7]: 7%
- Population Mitochondria Different-Phenotype (%) [7]: 16%
- Population Normal (%) [7]: 98%
- Population Pyknosed Nuclei (%) [7]: 1%
- Population Tubulin-Different-Phenotype (%) [7]: 28%
- Total Cell Count [7]: 264
- Population Apoptotic (%) [8]: 75%
- Population Fragmented Nuclei (%) [8]: 11%
- Population Healthy Nuclei (%) [8]: 85%
- Population Hoechst High Intensity Objects (%) [8]: 7%
- Population Membrane Permeable-Phenotype (%) [8]: 10%
- Population Mitochondria Different-Phenotype (%) [8]: 34%
- Population Mitotic Cells (%) [8]: 25%
- Population Normal (%) [8]: 92%
- Population Pyknosed Nuclei (%) [8]: 3%
- Population Tubulin-Different-Phenotype (%) [8]: 32%
- Total Cell Count [8]: 222

SMILES: CN1C2CCC1CC(OC(c1ccc(F)cc1)c1ccc(F)cc1)C2.Cl (stereo not drawn)
- Population Apoptotic (%) [1]: 45%
- Population Fragmented Nuclei (%) [1]: 8%
- Population Healthy Nuclei (%) [1]: 80%
- Population Hoechst High Intensity Objects (%) [1]: 4%
- Population Membrane Permeable-Phenotype (%) [1]: 2%
- Population Mitochondria Different-Phenotype (%) [1]: 11%
- Population Mitotic Cells (%) [1]: 54%
- Population Normal (%) [1]: 95%
- Population Pyknosed Nuclei (%) [1]: 10%
- Total Cell Count [1]: 223
- Population Apoptotic (%) [2]: 100%
- Population Fragmented Nuclei (%) [2]: 5%
- Population Healthy Nuclei (%) [2]: 92%
- Population Hoechst High Intensity Objects (%) [2]: 2%
- Population Membrane Permeable-Phenotype (%) [2]: 3%
- Population Mitochondria Different-Phenotype (%) [2]: 4%
- Population Mitotic Cells (%) [2]: 0%
- Population Normal (%) [2]: 97%
- Population Pyknosed Nuclei (%) [2]: 1%
- Population Tubulin-Different-Phenotype (%) [2]: 8%
- Total Cell Count [2]: 69
- Population Apoptotic (%) [3]: 56%
- Population Fragmented Nuclei (%) [3]: 15%
- Population Healthy Nuclei (%) [3]: 68%
- Population Hoechst High Intensity Objects (%) [3]: 4%
- Population Membrane Permeable-Phenotype (%) [3]: 4%
- Population Mitochondria Different-Phenotype (%) [3]: 81%
- Population Mitotic Cells (%) [3]: 43%
- Population Normal (%) [3]: 95%
- Population Pyknosed Nuclei (%) [3]: 15%
- Population Tubulin-Different-Phenotype (%) [3]: 54%
- Total Cell Count [3]: 151
- Population Apoptotic (%) [4]: 80%
- Population Fragmented Nuclei (%) [4]: 8%
- Population Healthy Nuclei (%) [4]: 78%
- Population Hoechst High Intensity Objects (%) [4]: 6%
- Population Membrane Permeable-Phenotype (%) [4]: 10%
- Population Mitochondria Different-Phenotype (%) [4]: 89%
- Population Mitotic Cells (%) [4]: 20%
- Population Normal (%) [4]: 93%
- Population Pyknosed Nuclei (%) [4]: 13%
- Population Tubulin-Different-Phenotype (%) [4]: 49%
- Total Cell Count [4]: 78
- Population Apoptotic (%) [5]: 50%
- Population Fragmented Nuclei (%) [5]: 7%
- Population Healthy Nuclei (%) [5]: 84%
- Population Hoechst High Intensity Objects (%) [5]: 3%
- Population Membrane Permeable-Phenotype (%) [5]: 1%
- Population Mitochondria Different-Phenotype (%) [5]: 6%
- Population Mitotic Cells (%) [5]: 50%
- Population Normal (%) [5]: 96%
- Population Pyknosed Nuclei (%) [5]: 7%
- Population Tubulin-Different-Phenotype (%) [5]: 3%
- Total Cell Count [5]: 305
- Population Apoptotic (%) [6]: 20%
- Population Fragmented Nuclei (%) [6]: 3%
- Population Healthy Nuclei (%) [6]: 90%
- Population Hoechst High Intensity Objects (%) [6]: 2%
- Population Membrane Permeable-Phenotype (%) [6]: 4%
- Population Mitochondria Different-Phenotype (%) [6]: 4%
- Population Mitotic Cells (%) [6]: 80%
- Population Normal (%) [6]: 97%
- Population Pyknosed Nuclei (%) [6]: 6%
- Population Tubulin-Different-Phenotype (%) [6]: 8%
- Total Cell Count [6]: 82
- Population Apoptotic (%) [7]: 62%
- Population Fragmented Nuclei (%) [7]: 15%
- Population Healthy Nuclei (%) [7]: 65%
- Population Hoechst High Intensity Objects (%) [7]: 7%
- Population Membrane Permeable-Phenotype (%) [7]: 0%
- Population Mitochondria Different-Phenotype (%) [7]: 71%
- Population Mitotic Cells (%) [7]: 37%
- Population Normal (%) [7]: 92%
- Population Tubulin-Different-Phenotype (%) [7]: 30%
- Total Cell Count [7]: 196
- Population Apoptotic (%) [8]: 80%
- Population Fragmented Nuclei (%) [8]: 16%
- Population Healthy Nuclei (%) [8]: 64%
- Population Hoechst High Intensity Objects (%) [8]: 3%
- Population Membrane Permeable-Phenotype (%) [8]: 6%
- Population Mitochondria Different-Phenotype (%) [8]: 78%
- Population Mitotic Cells (%) [8]: 20%
- Population Normal (%) [8]: 96%
- Population Pyknosed Nuclei (%) [8]: 19%
- Population Tubulin-Different-Phenotype (%) [8]: 25%
- Total Cell Count [8]: 107
- Population Apoptotic (%) [9]: 33%
- Population Fragmented Nuclei (%) [9]: 6%
- Population Healthy Nuclei (%) [9]: 87%
- Population Hoechst High Intensity Objects (%) [9]: 1%
- Population Membrane Permeable-Phenotype (%) [9]: 2%
- Population Mitochondria Different-Phenotype (%) [9]: 6%
- Population Mitotic Cells (%) [9]: 66%
- Population Normal (%) [9]: 98%
- Population Pyknosed Nuclei (%) [9]: 6%
- Population Tubulin-Different-Phenotype (%) [9]: 5%
- Total Cell Count [9]: 477
- Population Apoptotic (%) [10]: 0%
- Population Fragmented Nuclei (%) [10]: 1%
- Population Healthy Nuclei (%) [10]: 97%
- Population Hoechst High Intensity Objects (%) [10]: 2%
- Population Membrane Permeable-Phenotype (%) [10]: 5%
- Population Mitochondria Different-Phenotype (%) [10]: 16%
- Population Mitotic Cells (%) [10]: 100%
- Population Normal (%) [10]: 97%
- Population Pyknosed Nuclei (%) [10]: 0%
- Population Tubulin-Different-Phenotype (%) [10]: 7%
- Total Cell Count [10]: 119
- Population Apoptotic (%) [11]: 64%
- Population Fragmented Nuclei (%) [11]: 20%
- Population Healthy Nuclei (%) [11]: 63%
- Population Hoechst High Intensity Objects (%) [11]: 5%
- Population Membrane Permeable-Phenotype (%) [11]: 1%
- Population Mitochondria Different-Phenotype (%) [11]: 44%
- Population Mitotic Cells (%) [11]: 35%
- Population Normal (%) [11]: 94%
- Population Pyknosed Nuclei (%) [11]: 15%
- Population Tubulin-Different-Phenotype (%) [11]: 17%
- Total Cell Count [11]: 249
- Population Apoptotic (%) [12]: 77%
- Population Fragmented Nuclei (%) [12]: 16%
- Population Healthy Nuclei (%) [12]: 75%
- Population Hoechst High Intensity Objects (%) [12]: 6%
- Population Membrane Permeable-Phenotype (%) [12]: 18%
- Population Mitochondria Different-Phenotype (%) [12]: 56%
- Population Mitotic Cells (%) [12]: 22%
- Population Normal (%) [12]: 93%
- Population Pyknosed Nuclei (%) [12]: 7%
- Population Tubulin-Different-Phenotype (%) [12]: 27%
- Total Cell Count [12]: 127
